High-throughput results from PubChem.
An excerpt weighted towards active compounds, which were near 1.3% of everything screened.
C-LANA FP: inhibitors of KSHV LANA C-terminal domain DNA binding. inhibition, % at 9 µM. 340,000 tested, 0.078% active. AID 504423. MBP-C-LANA/FAM-LBS DNA binding, fluorescence polarization;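 active = highest replicate inhibition at or above 60% at 9 µM, even if other replicates fall short; inactive = all replicates below 60% inhibition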
T cell modulator: T cell immune modulators affecting CD8 T cell-vesicle binding | 2C CD8+ T cell-vesicle binding, flow cytometry; hits give low values | response (vesicle binding), % at 7 µM | 330,000 tested, 0.068% active | AID 2052;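 active = response, share of CD8 T cells binding vesicles, and their 90th percentile fluorescence all below set limits, cut at about 80% in these data, passing the limit was not always enough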;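 note: values below 100% mean blocked vesicle binding to the CD8+ T cells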
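material = purified 2C TCR transgenic mouse naive CD8+ T cells | controls = Unloaded micro-vesicles (low), QL9 vesicles with 0.7% DMSO (high) | detection = cytometric PE anti-B7-1 and Alexa647 anti-CD8 signals after 1% paraformaldehyde fixation | incubation = binding step 1.5 h, 37 °C, antibody labelling 20 min, ice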
GRK2 inh: inhibitors of human GRK2 displacing RNA aptamer | bead flow cytometry, FAM-aptamer displacement from GRK2 | inhibition of aptamer binding, % at 10 µM | 330,000 tested, 0.59% active;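 active = inhibition of aptamer binding above 40%, roughly 3 SD of noise, on plates passing a quality check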;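 note: median bead fluorescence of bound FAM aptamer so fluorescent compounds give negative values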
MEX-5 binding: C. elegans MEX-5 TCR-2 RNA binding activity | MEX-5/FITC-TCR2 RNA binding, fluorescence polarization; hits give low values | activity score (negative = inhibition of binding), % at 10 µM | 300,000 tested, 0.38% active;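 active = inhibition past about -25% in most replicates, and total fluorescence under double the plate's negative control median, limit read from the data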
EBV gp42 block: EBV gp42 inhibition; Q1HVG2; Fluorescence polarization binding assay, mP read-out; inhibition, % (tested at 21.74 µM); 220,000 tested, 0.42% active; AID 1085; in the data active = inhibition above about 50%
Target sequence (Q1HVG2 whole entry, looked up): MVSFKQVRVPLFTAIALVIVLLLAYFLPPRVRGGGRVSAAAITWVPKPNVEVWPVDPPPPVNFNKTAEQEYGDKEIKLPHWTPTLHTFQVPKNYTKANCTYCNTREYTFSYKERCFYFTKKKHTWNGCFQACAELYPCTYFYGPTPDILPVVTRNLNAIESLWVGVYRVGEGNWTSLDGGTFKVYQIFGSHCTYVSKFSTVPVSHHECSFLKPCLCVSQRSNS
Keap1-Nrf2 PPI: inhibitors of human Keap1-Nrf2 protein-protein interaction | Q14145 | Keap1 Kelch-Nrf2 peptide fluorescence polarization, 1536-well | inhibition, % at 9.4 µM | 340,000 tested, 0.15% active | AID 504523; in the data active = inhibition above about 12%;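 note: human Keap1 Kelch domain with fluorescein labeled Nrf2 9mer peptide probe; higher means more block of Keap1 binding to Nrf2 peptide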
A number is an active result; - = inactive; ? = inconclusive; . = not tested or not shown; + = active, no number.

SMILES | C-LANA FP | T cell modulator | GRK2 inh | MEX-5 binding | EBV gp42 block | Keap1-Nrf2 PPI
Cc1ccc(-c2nn(-c3ccccc3)cc2CN(Cc2ccccc2)C(=O)c2ccco2)o1 | - | - | - | - | - | -
COc1cc2oc3ccc(C#Cc4ccc(N)cc4)cc3c(=O)c2cc1OC | - | - | - | - | . | -
CCOC(=O)Cn1c(=O)c(-c2cc(Br)ccc2N)nc2ccccc21 | - | - | - | -38.2 | 60.1 | -
CCCCn1c(O)c(/C=C2\C=Nc3ccccc32)c(=O)[nH]c1=O | - | - | - | -30.9 | . | ?
C=CCOc1ccc(C2C(C(=O)c3cccs3)=C(O)C(=O)N2c2nnc(C)s2)cc1 (stereo unspecified) | - | - | - | -30.0 | . | -
CCOc1ccc(NS(=O)(=O)c2cc(C(=O)NCCCN3CCCC3=O)ccc2C)cc1 | - | - | - | . | . | -
C=CCNC(=S)NNC(=O)c1ccco1 | - | - | - | - | - | -
O=C(/C=C/c1ccco1)NC(=S)NNC(=O)c1ccco1 | - | - | - | -25.8 | - | -
COc1ccc(/C=C/C(=O)c2c(C)cc(C)[nH]c2=O)c2ccccc12 | - | - | - | -28.0 | . | -
Cc1ccc(C(=O)ONc2ccc(N=O)cc2)cc1 | - | - | - | - | - | -
Cc1ccc(C(=O)ONc2ccc(N=NC(=O)c3ccccc3O)cc2)cc1 | - | - | - | - | 92.6 | -
Nc1ccc2c(c1)C/C(=C/c1ccco1)C2=O | - | - | - | -45.2 | 97.8 | -
Cc1cc(=O)oc2cc3c(cc12)OCO3 | - | - | - | - | . | -
CCCCC(=O)Nc1nnc(/C=C/c2ccc(OC)cc2)s1 | - | - | - | - | . | -
C=CCOc1cccc(C2C(C(=O)c3cccs3)=C(O)C(=O)N2Cc2cccnc2)c1 (stereo unspecified) | - | - | - | - | - | -
O=C1NC(=Nc2ccc(Cl)cc2)/C(=C/c2ccco2)S1 | - | - | - | - | 61.7 | -
CCN1CCN(CC(=O)N2c3ccccc3CC2C)CC1 (stereo unspecified) | - | - | - | - | - | -
Nc1c(C(=O)Nc2ccccc2)sc2nc3c(c(-c4ccco4)c12)CCC3 | - | - | - | - | - | -
CCOc1ccc2[nH]c3c(N4CCC5(CC4)OCCO5)ncnc3c2c1 | . | - | - | - | - | .
Cc1ccc(C(CNS(=O)(=O)c2ccc(Br)cc2)N2CCN(C)CC2)cc1 (stereo unspecified) | - | - | - | - | . | -
NC(=O)c1c(NC(=O)Cn2nc(C(=O)O)c3ccccc3c2=O)sc2c1CCCC2 | - | - | - | - | 53 | -
CN1CCN(C(=O)/C=C/c2ccc(Cl)cc2)CC1 | - | - | - | - | - | -
NS(=O)(=O)c1ccc(NC(=O)CN2CCN(Cc3ccccc3)CC2)cc1 | - | - | - | - | - | -
CN(C)c1ccc(-c2nnc(-c3ccc(S(=O)(=O)C(F)F)cc3)o2)cc1 | - | - | - | -33.7 | - | -
C/C(=N\Nc1ccc(Cl)c(C(=O)O)c1)c1cccs1 | - | - | - | - | - | -
SMILES | C-LANA FP | T cell modulator | GRK2 inh | MEX-5 binding | EBV gp42 block | Keap1-Nrf2 PPI
COc1ccc2sc(-c3ccccc3OC)c(C#CCCO)c2c1 | - | - | - | . | . | -
CCCCn1c(N)c(N(CC)C(=O)C2CCC2)c(=O)[nH]c1=O | - | - | - | . | . | -
CC(=O)N(C)c1ccc(N=NC2C(=O)N(C(N)=S)N=C2C)cc1 (stereo unspecified) | - | - | - | -25.6 | . | -
O=C1/C(=C/c2ccco2)CCc2ccccc21 | - | - | - | - | - | -
CC1(C)CC(=O)C2=C(C1)NC1=C(C(=O)c3ccccc31)C2c1ccccc1 (stereo unspecified) | - | - | - | - | - | -
Cc1ccc(C(=O)/C=C/c2ccc(-c3ccc(C)cc3)o2)cc1 | - | - | - | - | - | -
COc1ccc(OC)c(C2=C/C(=C/c3ccccn3)C(=O)O2)c1 | - | - | - | -42 | - | -
Cc1ccc(COc2ccc(/C=N/NC(=O)c3nnn(-c4nonc4N)c3COc3ccc(F)cc3)cc2)cc1 | - | - | - | - | - | -
C[C@@H]1O[C@@H](Oc2c(-c3cc(O)c(O)c(O)c3)oc3cc(O)cc(O)c3c2=O)[C@H](O)[C@H](O)[C@H]1O | - | - | - | -57.5 | - | -
O=C(NCc1cc(C(F)(F)F)cc(C(F)(F)F)c1)C1CC(c2cccc([N+](=O)[O-])c2)=NO1 (stereo unspecified) | - | . | . | - | - | -
CCOC(=O)N1CCN(C(=O)CN(C)S(=O)(=O)c2ccc3c(c2)c(=O)n(C)c(=O)n3C)CC1 | - | - | - | - | - | -
CSCCNC(C)=O | . | - | 61.0 | - | - | .
NC(=O)C1CCN(C(=O)c2cc3ccccc3cc2O)CC1 | - | - | - | - | . | -
NC(CO)C(=O)NNCc1ccc(O)c(O)c1O (stereo unspecified) | - | - | - | -33 | - | -
CSc1nnc(N2C(=O)C(O)=C(C(=O)c3ccco3)C2c2ccccc2F)s1 (stereo unspecified) | - | - | - | - | . | -
CCOc1ccc(N/C=C/C(=O)c2ccc(OC)cc2)c([N+](=O)[O-])c1 | - | - | - | - | 58.9 | -
O=S(=O)(Nc1nc2ccccc2nc1N1CCN(c2ccccn2)CC1)c1ccc(Cl)cc1 | - | . | . | . | 63.8 | -
Cc1c(OCC(=O)NCC(O)c2ccccc2)ccc2c(-c3ccccc3)cc(=O)oc12 (stereo unspecified) | - | - | - | - | . | -
CCN1/C(=C/C=C/c2oc3ccc4ccccc4c3[n+]2CC)Oc2ccc3ccccc3c21 | . | - | . | - | 162.2 | .
O=C(O)c1ccc(N2C(=O)c3cccc4cccc(c34)C2=O)cc1 | - | - | - | - | . | -
O=C(NCC1CCCCC1)c1ccc(=O)[nH]c1 | - | - | - | - | . | -
CCCCNC(=O)CN1C(=O)c2cccc(N)c2C1=O | - | . | . | - | 63 | -
O=C(NNC(=S)NC(=O)c1ccco1)c1ccc(F)cc1 | - | 49.6 | . | - | - | -
Cc1ccc(NC(=O)CN2C(=O)NC(C)(CC(C)C)C2=O)c(Br)c1 (stereo unspecified) | - | - | - | . | . | -
Cc1oc(=O)cc(OCc2ccccc2)c1C | - | . | 45 | . | . | -
Nc1cc(S(=O)(=O)O)cc([N+](=O)[O-])c1O | 81 | - | - | ? | - | -
CN(C)c1ccc(/C=N/N(CCC(=O)NC(C)(C)C)C2=NS(=O)(=O)c3ccccc32)cc1 | - | - | - | -53 | . | -
O=C1C2C3C=CC(C2C(=O)N1C1CCCCC1)C1C(=O)N(C2CCCCC2)C(=O)C31 (stereo unspecified) | - | - | - | . | - | -
c1ccc(-c2nnc(-c3ccco3)o2)cc1 | - | - | - | - | - | -
